Source: PubChem BioAssay
HKDC1 inhibitor – inhibitors of human hexokinase HKDC1 | recombinant HKDC1, G6PDH/diaphorase resazurin coupled fluorescence | inhibition, % at 20 µM | actives 0.16% (n = 340,000) | Q2TB90 | AID 493160;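 active = inhibition above about 35% when tested at 20 µM, limit read from the data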
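test system = in-house recombinant HK5 (HKDC1) enzyme | amount = HKDC1 at 5 µg/mL | control set = DMSO-enzyme wells negative, buffer-substituted wells positive | compound = one dose of 20 µM, 1% DMSO | schedule = reaction time 90 min, room temperature, protected from light | technique = resorufin fluorescence at 613 nm | reagent = glucose with 1 mM ATP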
DNMT1 block – blocks human DNA methyltransferase DNMT1; P26358; DNMT1 molecular beacon, Hinp1I cleavage, fluorescence; inhibition (reported as % activation of signal), % at 10 µM; actives 0.83% (n = 360,000); AID 588458; in the data active = inhibition above about 50%
Target sequence (P26358 504-1616 limits assumed): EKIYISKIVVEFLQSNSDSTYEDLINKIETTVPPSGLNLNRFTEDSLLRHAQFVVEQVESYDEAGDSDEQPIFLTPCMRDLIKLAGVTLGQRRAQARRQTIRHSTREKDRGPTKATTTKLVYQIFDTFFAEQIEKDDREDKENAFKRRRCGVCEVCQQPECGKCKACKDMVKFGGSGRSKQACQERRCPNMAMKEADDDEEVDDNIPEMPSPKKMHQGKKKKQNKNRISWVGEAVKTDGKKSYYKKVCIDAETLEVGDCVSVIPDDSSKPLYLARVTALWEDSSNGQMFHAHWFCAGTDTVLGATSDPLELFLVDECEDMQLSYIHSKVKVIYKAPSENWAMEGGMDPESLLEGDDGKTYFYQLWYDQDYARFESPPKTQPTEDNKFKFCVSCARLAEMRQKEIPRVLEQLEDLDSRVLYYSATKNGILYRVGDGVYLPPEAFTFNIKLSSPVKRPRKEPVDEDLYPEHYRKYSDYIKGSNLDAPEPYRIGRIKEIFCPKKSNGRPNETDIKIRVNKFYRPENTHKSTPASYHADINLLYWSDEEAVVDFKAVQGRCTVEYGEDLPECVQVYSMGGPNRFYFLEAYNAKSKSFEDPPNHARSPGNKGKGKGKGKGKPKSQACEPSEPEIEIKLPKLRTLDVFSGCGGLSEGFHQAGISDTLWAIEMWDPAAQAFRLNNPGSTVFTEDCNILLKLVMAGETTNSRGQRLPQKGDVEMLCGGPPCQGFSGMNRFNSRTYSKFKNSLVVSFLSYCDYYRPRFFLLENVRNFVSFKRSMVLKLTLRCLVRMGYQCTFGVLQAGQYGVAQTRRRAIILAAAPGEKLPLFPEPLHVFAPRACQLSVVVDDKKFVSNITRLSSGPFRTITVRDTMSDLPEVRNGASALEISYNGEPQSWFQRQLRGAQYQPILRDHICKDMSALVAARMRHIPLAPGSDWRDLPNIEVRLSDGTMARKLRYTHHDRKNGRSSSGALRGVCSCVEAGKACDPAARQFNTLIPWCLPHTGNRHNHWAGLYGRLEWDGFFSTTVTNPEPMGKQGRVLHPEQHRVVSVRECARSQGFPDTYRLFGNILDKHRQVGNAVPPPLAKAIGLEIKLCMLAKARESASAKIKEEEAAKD
Scp1 inh – Scp-1 (human) phosphatase inhibition. Recombinant Scp1, phosphopeptide, malachite green phosphate absorbance. inhibition, % at 20 µM. AID 493091. actives 0.88% (n = 340,000). Q9GZU7;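 active = inhibition above about 50% at 20 µM, limit read from the data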
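Material: truncated SCP-1 phosphatase (76-261aa) / Buffer or medium: 50 mM Tris acetate pH 5.5, 0.005% Tween-20, 10 mM MgCl2 / Compound dosing: one concentration, 20 µM, with 1.0% DMSO / Incubation: 45 min room-temperature reaction, 5 min colour, 30 min stabiliser / Detection: colorimetric free-phosphate detection, absorbance 630 nm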
STEP block – blocks human striatal-enriched tyrosine phosphatase; AID 588621; inhibition, % at 20 µM; actives 0.25% (n = 360,000); recombinant STEP, OMFP fluorogenic substrate, fluorescence; P54829;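 active = inhibition at 20 µM, scaled per plate between control wells, above about 37%, limit read from the data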
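System: STEP phosphatase, cell-free reaction; Buffer or medium: Bis-Tris pH 6.0 buffer with DTT, detergent; Incubation: 20 min at room temperature, dark; Measured by: fluorescence, 480/540 nm.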
LMPTP block – blocks human LMPTP phosphatase; actives 0.22% (n = 360,000); recombinant LMPTP-A, OMFP fluorogenic substrate, fluorescence intensity; inhibition, % at 20 µM; P24666; AID 651560;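 active = compounds that cut the enzyme signal by at least half of the control window in the single-dose screen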
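Assay system: LMPTP-A enzyme. Input: 0.625 nM LMPTP-A final. Probe or stimulus: 400 µM OMFP. Compound dosing: single 20 µM dose. Schedule: 50 min dark incubation at room temperature. Detection: fluorescence intensity of OMFP turnover product. Read-out: percent inhibition versus substrate-only and uninhibited controls. Benchmarks: no-enzyme low control, uninhibited high control.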
SUMO1 PPI mod – alters human SUMO1 binding to SIM partners | P63165 | SUMO1 binding to a labelled peptide, TR-FRET, 1 h | inhibition, % at 20 µM | actives 0.33% (n = 360,000) | AID 602429; in the data active = inhibition above about 37%
Scp1 confirm – Scp-1 (human) inhibition, single-dose confirmed; shares compounds with Scp1 inh; recombinant SCP-1 catalytic domain, phosphate release, malachite green absorbance; inhibition, % at 20 µM; actives 61% (n = 2,500)
Scp-1 MG ctr – counter-screen for Scp-1 inhibitors: colorimetric interference | shares compounds with Scp1 inh | Colorimetric interference counterscreen, malachite green absorbance 630 nm | apparent inhibition (interference), % at 20 µM | 2,500 tested, under 10 active | AID 540313;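 also: compounds added after enzyme reaction finished so only phosphate colour detection is probed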
Scp-1 Tm shift – validation of human Scp-1 inhibitors by thermal shift binding; shares compounds with Scp1 inh; Recombinant SCP1, Sypro Orange thermal shift Tm; thermal shift relative to vanadate control, % at 40 µM; actives 25% (n = 1,500); AID 540329;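 active = substances whose mean melting-temperature shift, as a percentage of the reference inhibitor's shift, reaches about 5.3%, limit read from the data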
Of the large screens only hits and unclear results are named; the others gave an inactive call (follow-up assays come after a bar, where shown). Rows were chosen to be rich in hits. Some 1.8% of all compounds tested hit in one or more screens of this group.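 The calls were made as follows, unless noted: active = inhibition of at least 30% at 20 µM; inactive = the rest.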

Cc1ccc(-n2[nH]c(C)c(/C=N/Nc3ccc([N+](=O)[O-])cc3[N+](=O)[O-])c2=O)cc1	Scp1 inh 61 | Scp1 confirm 80 | Scp-1 MG ctr inactive | Scp-1 Tm shift 11
C=CCn1cc(/C=C/c2cc[n+](C)cc2)c2ccccc21	none
CC(=O)Nc1ccc(S(=O)(=O)NCCN2CCNC2=O)cc1Cl	none | Scp1 confirm inactive | Scp-1 MG ctr inactive
O=C(COc1ccc(Cl)cc1Cl)NCc1ccco1	none
Cn1c(SCC(=O)N/N=C/C=C\c2ccco2)nc2ccccc21	DNMT1 block 54, Scp1 inh 84 | Scp1 confirm 62 | Scp-1 MG ctr inactive | Scp-1 Tm shift inactive
CCCc1ccc(C(C)NC(=S)NC2CCCCC2)cc1 (stereo not drawn)	none
Cn1[nH]cc(C=NC(N)=O)c1=O	none
CC(C(=O)N(C)C1CCS(=O)(=O)C1)N1C(=O)/C(=C/c2ccco2)SC1=S (stereo not drawn)	none
O=C(N/N=C/c1ccco1)c1ccc(NC(=O)c2ccc(Cl)cc2)cc1	Scp1 inh 77, LMPTP block 63 | Scp1 confirm 40 | Scp-1 MG ctr inactive | Scp-1 Tm shift inactive
CC(OC(=O)c1cn(-c2ccccc2)nc1-c1cccnc1)C(N)=O (stereo not drawn)	none
CC1=NN(c2ccccc2)C(=O)/C1=C/C=C/c1ccccc1	none
CC(C)C(=O)Nc1ccc(C(=O)N/N=C/c2cc(Br)cc(Br)c2O)cc1	Scp1 inh 55 | Scp1 confirm inactive | Scp-1 MG ctr inactive
Cc1cc(Cl)ccc1OCC(=O)OC(C)C(=O)N(C)C (stereo not drawn)	Scp1 inh 55.4 | Scp1 confirm 46.3 | Scp-1 MG ctr inactive | Scp-1 Tm shift inactive
O=C(Nc1nnc(SCc2c(Cl)cccc2Cl)s1)C1CC(=O)N(c2ccc3c(c2)OCCO3)C1 (stereo not drawn)	Scp1 inh 67.1 | Scp1 confirm 66.0 | Scp-1 MG ctr inactive | Scp-1 Tm shift inactive
O=C(N/N=C/c1ccncc1)c1ccc(NC(=O)c2ccc(Cl)cc2)cc1	Scp1 inh 64 | Scp1 confirm inactive | Scp-1 MG ctr inactive
CSCCC(NC(=O)c1ccccc1Cl)C(=O)N1CCCCC1 (stereo not drawn)	none
CN1OC[C@@H]2CN(Cc3ccccc3)[C@H](c3cccc(-c4ccccc4)c3)C[C@@H]21	none (no result: HKDC1 inhibitor, Scp1 inh)
CC1CCCCN1S(=O)(=O)c1ccc2c(c1)CCN2C(=O)C1CC1 (stereo not drawn)	none
O=c1oc2c(-c3ccc([N+](=O)[O-])cc3)cc(O)cc2s1	Scp1 inh 103, SUMO1 PPI mod 67 | Scp1 confirm 66 | Scp-1 MG ctr inactive | Scp-1 Tm shift 10
COCCNC(=O)C1CCCN(C(=O)c2ccc3c(c2)C(C)(C)CCC3(C)C)CC1 (stereo not drawn)	none (no result: HKDC1 inhibitor, Scp1 inh)
CCCSC1=N/C(=C\c2ccc([N+](=O)[O-])o2)C(=O)S1	DNMT1 block 93, Scp1 inh 60, SUMO1 PPI mod 62 | Scp1 confirm 72 | Scp-1 MG ctr inactive | Scp-1 Tm shift 11
Cc1cc(C(=O)N/N=C/c2ccc(-c3ccc(C)c(Cl)c3)o2)n[nH]1	none
COCCCNC(=O)c1cccc2c(-c3cccc(C(N)=O)c3)coc12	none (no result: HKDC1 inhibitor, Scp1 inh)
CCOC(=O)C1CCCN(C(=O)c2ccc(Cn3c(=S)[nH]c4cc(C(=O)OC)ccc4c3=O)cc2)C1 (stereo not drawn)	Scp1 inh 60 | Scp1 confirm 31 | Scp-1 MG ctr inactive | Scp-1 Tm shift inactive
CC1CCN(CC(=O)Nc2ccc(S(=O)(=O)N3CCC(C)CC3)cc2)CC1	none
O=C(/C=C/c1ccco1)NCC(=O)N/N=C/c1ccc([N+](=O)[O-])cc1	Scp1 inh 76 | Scp1 confirm 79 | Scp-1 MG ctr inactive | Scp-1 Tm shift 6.6
Cc1nc(NC(=O)c2cccc(-c3cc4ccccc4oc3=O)c2)ccc1Br	none
Cc1cccc(NC(=O)c2cc(-c3ccco3)nc3ccccc23)n1	none
O=C(COc1ccc(OCc2ccccc2)cc1)NC1CCOC1=O (stereo not drawn)	Scp1 inh 85.0 | Scp1 confirm inactive | Scp-1 MG ctr inactive
CN(C)/C=C/C(=O)c1ccc(Oc2ccccc2)cc1	none
O=C(NNC1OC(CO)C(O)C(O)C1O)c1cccc(Br)c1 (stereo not drawn)	none | Scp1 confirm inactive | Scp-1 MG ctr inactive
COc1cc(C(=O)NNC(=S)NC(=O)/C=C/c2ccccc2)cc(OC)c1OC	none
C[N+]1(C)CC2([N+](=O)[O-])CC=C(Oc3ccccc3)C([N+](=O)[O-])(C2)C1 (stereo not drawn)	Scp1 inh 97.4 | Scp1 confirm 87.1 | Scp-1 MG ctr inactive | Scp-1 Tm shift inactive
N/C(=N\OC(=O)c1ccc(Br)cc1)c1cccc([N+](=O)[O-])c1	Scp1 inh 64.8 | Scp1 confirm 62.3 | Scp-1 MG ctr inactive | Scp-1 Tm shift inactive
Cc1c(C(=O)Nc2ccccc2F)sc2ncn(CC(=O)N3CCCCC3)c(=O)c12	none
COc1cc(C(O)c2nc(-c3cccc(NC(C)=O)c3)cs2)ccc1F (stereo not drawn)	none (no result: HKDC1 inhibitor, Scp1 inh)
COc1ccc(N2CCN(C(=O)COC(=O)c3cccc(OC)c3O)CC2)cc1	none
NC(=O)C(CC(=O)O)NC(=O)[C@@H]1CCCNc2c(I)cc([N+](=O)[O-])cc2C(=O)N[C@@H](CO)C(=O)N[C@@H](Cc2ccc(O)cc2)C(=O)N1 (stereo partly drawn)	Scp1 inh 62 | Scp1 confirm 43 | Scp-1 MG ctr inactive | Scp-1 Tm shift 9.8
CCc1nc2c(OCc3cc(Cl)cc(Cl)c3)cccn2c1N(C=O)Cc1ccc(OC)cc1	none (no result: HKDC1 inhibitor, Scp1 inh)
C[C@@H]1NC(=O)c2cc([N+](=O)[O-])cc(I)c2OCC[C@@H](C(=O)NC(CC(=O)O)C(N)=O)NC(=O)[C@H](CCC(=O)O)NC1=O (stereo partly drawn)	Scp1 inh 50 (no result: DNMT1 block, STEP block, LMPTP block, SUMO1 PPI mod) | Scp1 confirm 53 | Scp-1 MG ctr inactive | Scp-1 Tm shift inactive
CC1CCCC(NC(=O)C2CCN(S(=O)(=O)c3cccc4nonc34)CC2)C1C (stereo not drawn)	Scp1 inh 69.0 | Scp1 confirm inactive | Scp-1 MG ctr inactive
Cc1ccc(CCNc2ncnc(Cl)c2N)cc1	none
COc1ccc(OC)c(-c2csc3nnc(SCC(=O)Nc4ccc(NC(C)=O)cc4)n23)c1	none
